According to ChEMBL document CHEMBL3044914, “Synthesis of novel 12-aryl-8,9,10,12-tetrahydrobenzo[a]xanthene-11-thiones and evaluation of their biocidal effects” (2012):
≈ marks a conversion by molar mass, not a printed value.

What was measured:
[1] = Inhibition of soil urease assessed as urea-N level at 1% compound level measured after 9 hr; conditions: concentration not given here
Outline: (§1)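 Soil from cultivated institute farm fields, 50 g air-dried per beaker, moisture kept daily with distilled water. Compound in acetone added at 1% of applied urea-N (0.1 mg); urea-alone control; completely randomized design, three replicates. 5 g samples taken at 9 and 27 h, extracted with 1 M sodium sulfate containing phenyl mercuric acetate to stop hydrolysis; urea-N estimated.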

[2] = Inhibition of soil urease assessed as urea-N level at 1% compound level measured after 27 hr; conditions: concentration not given here; outline: as §1
[3] = system: Spodoptera litura; assay: Insect growth regulatory activity against Spodoptera litura third-instar larvae assessed as growth inhibition index at 0.1% measured after 24 hr post compound treatment by leaf-dip method; format: functional
[4] = system: Spodoptera litura; assay: Insect growth regulatory activity against Spodoptera litura third-instar larvae assessed as normal adult level at 0.1% measured after 24 hr post compound treatment by leaf-dip method; format: functional
[5] = system: Spodoptera litura; assay: Insect growth regulatory activity against Spodoptera litura third-instar larvae assessed as abnormal or dead larva level at 0.1% measured after 24 hr post compound treatment by leaf-dip method; format: functional
Outline: (§2)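 Third-instar larvae were reared on artificial diet, newly moulted and pre-weighed at 30–40 mg. The 0.1% solution was a stock, applied at different concentrations. Leaves on moistened filter paper in Petri dishes were sprayed with the test solution and dried. Ten larvae were placed per dish, in triplicate, with carrier-solvent controls. Larval weight, mortality, pupation, deformed pupae, intermediates, adult emergence and deformed adults were recorded after 24 h.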

[6] = system: Spodoptera litura; assay: Insect growth regulatory activity against Spodoptera litura third-instar larvae assessed as abnormal pupa or dead pupa level at 0.1% measured after 24 hr post compound treatment by leaf-dip method; format: functional; outline: as §2
[7] = system: Spodoptera litura; assay: Insect growth regulatory activity against Spodoptera litura third-instar larvae assessed as mortality at 0.1% measured after 24 hr post compound treatment by leaf-dip method; format: functional; outline: as §2
[8] = system: Spodoptera litura; assay: Insecticidal activity against Spodoptera litura third-instar larvae fed on 0.1% compound pre-treated castor leaves assessed as mortality after 24 hr post compound treatment by feeding method; format: functional
Outline: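 Castor leaf was dipped for 2 s in a 0.1% solution, air-dried and placed on moist filter paper in 9 cm Petri plates. Third-instar larvae aged 7 ± 1 day were prestarved 4 h and released singly into each plate. There were thirty replications per treatment, with a solvent control. Mortality was scored at 24 h.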

[9] = system: Spodoptera litura; assay: Insecticidal activity against Spodoptera litura third-instar larvae exposed to 0.1% compound on ventral side of larvae assessed as mortality after 24 hr post compound treatment by contact method; format: functional
Outline: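 Topical treatment of third-instar larvae aged 7 ± 1 day. Each treatment was run in triplicate with solvent as control. Mortality was recorded after 24 h.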

[10] = system: Alternaria porri; assay: Antifungal activity against Alternaria porri by food poison technique; format: functional; conditions: read-out: ED50 (the source's name)
[11] = system: Fusarium oxysporum; assay: Antifungal activity against Fusarium oxysporum by food poison technique; format: functional; conditions: read-out: ED50 (the source's name)
[12] = system: Athelia rolfsii; assay: Antifungal activity against Athelia rolfsii by food poison technique; format: functional; conditions: Agroathelia rolfsii; read-out: ED50 (the source's name)
[13] = system: Macrophomina phaseolina; assay: Antifungal activity against Rhizoctonia bataticola by food poison technique; format: functional; conditions: read-out: ED50 (the source's name)

Row | Structure (SMILES) | inhibition [1] | inhibition [2] | growth inhibition (GI) [3] | Activity [4] | Activity [5] | Activity [6] | mortality [7] | mortality [8] | mortality [9] | EC50 [10] | EC50 [11] | EC50 [12] | EC50 [13]
1 | Cc1ccc(C2C3=C(CC(C)(C)CC3=S)Oc3ccc4ccccc4c32)cc1 (centres undefined) | 33% | 12% | 50% | 50% | 10% | 10% | 30% | 20% | 10% | 385 µg/mL (≈ 1000 µM) | 410 µg/mL (≈ 1070 µM) | 321 µg/mL (≈ 834 µM) | 489 µg/mL (≈ 1270 µM)
2 | CCCCC(O)(Cn1cncn1)c1ccc(Cl)cc1Cl (centres undefined) [HEXACONAZOLE] | – | – | – | – | – | – | – | – | – | 25.5 µg/mL (≈ 81.3 µM) | 20.6 µg/mL (≈ 65.4 µM) | 13 µg/mL (≈ 41.2 µM) | 334 µg/mL (≈ 1060 µM)
3 | CC1(C)CC(=S)C2=C(C1)Oc1ccc3ccccc3c1C2c1ccccc1 (centres undefined) | 5% | 5% | 75% | 35% | 0% | 15% | 50% | 20% | 20% | 336 µg/mL (≈ 906 µM) | 326 µg/mL (≈ 879 µM) | 525 µg/mL (≈ 1420 µM) | 570 µg/mL (≈ 1540 µM)
4 | CC1(C)CC(=S)C2=C(C1)Oc1ccc3ccccc3c1C2c1cccs1 (centres undefined) | 4% | -8% | 35% | 65% | 0% | 20% | 15% | 10% | 0% | 456 µg/mL (≈ 1210 µM) | 375 µg/mL (≈ 997 µM) | 457 µg/mL (≈ 1210 µM) | 590 µg/mL (≈ 1570 µM)
5 | COc1ccccc1C1C2=C(CC(C)(C)CC2=S)Oc2ccc3ccccc3c21 (centres undefined) | 24% | 6% | 60% | 40% | 20% | 10% | 30% | 30% | 15% | 418 µg/mL (≈ 1040 µM) | 336 µg/mL (≈ 838 µM) | 324 µg/mL (≈ 810 µM) | 484 µg/mL (≈ 1210 µM)
6 | CC1(C)CC(=S)C2=C(C1)Oc1ccc3ccccc3c1C2c1ccc(F)cc1 (centres undefined) | -3% | 0% | 50% | 50% | – | 0% | 0% | 40% | 10% | 199 µg/mL (≈ 511 µM) | 260 µg/mL (≈ 670 µM) | 358 µg/mL (≈ 922 µM) | 345 µg/mL (≈ 888 µM)
7 | COc1cc(C2C3=C(CC(C)(C)CC3=S)Oc3ccc4ccccc4c32)ccc1O (centres undefined) | -6% | 12% | 30% | 70% | 0% | 20% | 10% | 10% | 0% | 433 µg/mL (≈ 1040 µM) | 438 µg/mL (≈ 1050 µM) | 670 µg/mL (≈ 1610 µM) | 567 µg/mL (≈ 1360 µM)
8 | CC1(C)CC(=S)C2=C(C1)Oc1ccc3ccccc3c1C2c1ccc(Cl)cc1 (centres undefined) | 35% | 18% | 70% | 30% | 10% | 20% | 40% | 40% | 30% | 311 µg/mL (≈ 767 µM) | 245 µg/mL (≈ 606 µM) | 280 µg/mL (≈ 692 µM) | 334 µg/mL (≈ 825 µM)
9 | CC1(C)CC(=S)C2=C(C1)Oc1ccc3ccccc3c1C2c1cccc(Br)c1 (centres undefined) | 15% | 6% | 100% | 0% | 50% | – | 50% | 10% | 30% | 321 µg/mL (≈ 714 µM) | 310 µg/mL (≈ 689 µM) | 478 µg/mL (≈ 1060 µM) | 475 µg/mL (≈ 1060 µM)
10 | S=C1CCCC2=C1C(c1cccc(Cl)c1)c1c(ccc3ccccc13)O2 (centres undefined) | 6% | 2% | 60% | 40% | 20% | 10% | 30% | 60% | 30% | 268 µg/mL (≈ 712 µM) | 320 µg/mL (≈ 850 µM) | 426 µg/mL (≈ 1130 µM) | 380 µg/mL (≈ 1010 µM)
11 | S=C1CCCC2=C1C(c1ccccc1Br)c1c(ccc3ccccc13)O2 (centres undefined) | 1% | -2% | 25% | 75% | 20% | 5% | 0% | 90% | 50% | 136 µg/mL (≈ 322 µM) | 148 µg/mL (≈ 352 µM) | 225 µg/mL (≈ 535 µM) | 286 µg/mL (≈ 678 µM)
12 | CC1(C)C(C=C(Cl)Cl)C1C(=O)OC(C#N)c1cccc(Oc2ccccc2)c1 (stereo not drawn) [ALPHA-CYPERMETHRIN] | – | – | – | – | – | – | – | – | 100% | – | – | – | –
13 | CC1(C)CC(=S)C2=C(C1)Oc1ccc3ccccc3c1C2c1ccc2ccccc2c1 (centres undefined) | 1% | 3% | 30% | 70% | 20% | 10% | 0% | 80% | 0% | 165 µg/mL (≈ 393 µM) | 189 µg/mL (≈ 448 µM) | 199 µg/mL (≈ 473 µM) | 244 µg/mL (≈ 580 µM)
14 | O=[N+]([O-])c1ccc(C2C3=C(CCCC3=S)Oc3ccc4ccccc4c32)cc1 (centres undefined) | 1% | -1% | 80% | 20% | 10% | – | 50% | 70% | 0% | 212 µg/mL (≈ 547 µM) | 358 µg/mL (≈ 923 µM) | 670 µg/mL (≈ 1730 µM) | 555 µg/mL (≈ 1430 µM)
15 | COc1ccc(C2C3=C(CC(C)(C)CC3=S)Oc3ccc4ccccc4c32)cc1 (centres undefined) | 5% | -4% | 40% | 60% | 10% | 20% | 10% | 10% | 0% | 406 µg/mL (≈ 1010 µM) | 279 µg/mL (≈ 697 µM) | 365 µg/mL (≈ 912 µM) | 478 µg/mL (≈ 1190 µM)
16 | S=C1CCCC2=C1C(c1ccccc1)c1c(ccc3ccccc13)O2 (centres undefined) | 47% | 22% | 50% | 50% | 0% | 10% | 40% | 30% | 10% | 210 µg/mL (≈ 613 µM) | 287 µg/mL (≈ 839 µM) | 500 µg/mL (≈ 1460 µM) | 438 µg/mL (≈ 1280 µM)
